Most compounds without a hit are left out; they make up all but 2.1% or so of the library.
RORa activator = activators of orphan receptor RORA, primary screen, cell-based, luminescence; Nuclear receptor ROR-alpha (Homo sapiens), P35398; CHO-K1 Gal4-RORA LBD luciferase reporter; percent increase over mock-subtracted basal signal; activation, % at 10 µM; 1.5% of 65,000 active;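 active = activation above the mean of all tested compounds plus 3 SD, cut at about 49% in these data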;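 also: 0% = DMSO-treated RORA cells and 100% = added signal equal to DMSO minus mock-transfected cells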
Mac1 fbg enh = enhancers of CD11b/CD18 adhesion to fibrinogen, primary screen, K562 cells, luminescence; Integrin beta-2 (Homo sapiens) + Integrin alpha-M (Homo sapiens), P05107+P11215; ATPlite luminescence; activation, % at 10 µM; 0.07% of 93,000 active;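 active = 10 µM primary screen giving 50% or more activity, confirmed by 40% or more on retest at that dose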
Target sequence (P05107 whole entry, looked up, other chains not shown): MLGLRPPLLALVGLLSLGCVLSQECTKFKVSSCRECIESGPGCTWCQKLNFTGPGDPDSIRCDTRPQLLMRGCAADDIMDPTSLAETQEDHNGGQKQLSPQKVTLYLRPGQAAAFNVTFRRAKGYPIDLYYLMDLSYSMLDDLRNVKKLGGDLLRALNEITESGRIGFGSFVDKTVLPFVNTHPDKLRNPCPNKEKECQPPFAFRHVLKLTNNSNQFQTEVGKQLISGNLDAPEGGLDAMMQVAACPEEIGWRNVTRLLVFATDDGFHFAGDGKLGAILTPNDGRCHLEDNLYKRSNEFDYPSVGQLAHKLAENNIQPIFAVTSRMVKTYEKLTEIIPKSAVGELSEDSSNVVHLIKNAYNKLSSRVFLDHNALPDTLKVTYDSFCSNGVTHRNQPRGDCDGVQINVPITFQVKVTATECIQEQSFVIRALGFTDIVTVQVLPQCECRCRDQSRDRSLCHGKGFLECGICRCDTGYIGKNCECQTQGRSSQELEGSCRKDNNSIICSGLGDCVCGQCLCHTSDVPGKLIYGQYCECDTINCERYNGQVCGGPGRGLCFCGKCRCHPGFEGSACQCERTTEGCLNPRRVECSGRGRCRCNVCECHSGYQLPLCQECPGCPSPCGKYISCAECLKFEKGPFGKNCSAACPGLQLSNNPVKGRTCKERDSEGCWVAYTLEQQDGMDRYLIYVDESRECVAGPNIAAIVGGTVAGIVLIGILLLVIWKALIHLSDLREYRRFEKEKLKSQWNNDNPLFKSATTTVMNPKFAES
SF-1 act = activators of human SF-1, primary screen, cell-based, CHO-K1, Gal4-SF-1 LBD, luciferase luminescence; Steroidogenic factor 1 (Homo sapiens), Q13285; CHO-K1 Gal4-SF-1 LBD luciferase reporter; % increase over DMSO SF-1-specific signal; activation, % at 10 µM; 1.9% of 65,000 active; AID 522, 2006;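 active = activation above the mean activation of all tested compounds plus 3 SD, cut at about 50% in these data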
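Test system: CHO-K1 cells with Gal4–hSF-1 LBD chimera plus Gal4-driven luciferase; Input: 4,000 cells/well; Compound: 10 µM only; Times: 20 h compound treatment, 37 °C; Measured by: steady-glow luciferase luminescence, read after 15 min reagent incubation; Measure: percent activation versus DMSO; Control set: DMSO and mock-transfected background; Replicates: one test per compound.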
MT1-MMP txn act = MT1-MMP promoter reporter activation – cell-based, luciferase luminescence, primary screen. HT1080 MT1-MMP promoter luciferase reporter, overnight; active compounds read high. activation factor at 10 µM. 0.16% of 86,000 active;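 active = activation factor of at least 2 for MT1-MMP transcription at 10 µM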
TNAP act mid DEA = human TNAP enzyme activators, primary screen, biochemical, luminescent, intermediate phosphate acceptor level; AID 813, 2007; Alkaline phosphatase, tissue-nonspecific isozyme (Homo sapiens), P05186; purified TNAP, CDP-star luminescence, 100 mM DEA, 30 min; active compounds read high; scale: 0 levamisole-inhibited, 1 vehicle-only enzyme; activation factor at 20 µM; 64,000 tested, under 10 active;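 active = activation factor of at least 2 at 20 µM, relative to controls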
CD11b adhes inh = inhibitors of CD11b/CD18 adhesion to fibrinogen, primary screen, K562 cells, luminescence | ATPlite luminescence; Mn2+ added to activate the integrin | AID 1497, 2009 | inhibition, % at 10 µM | Integrin beta-2 (Homo sapiens) + Integrin alpha-M (Homo sapiens), P05107+P11215 | 0.54% of 93,000 active;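 active = primary inhibition of 50% or more at 10 µM, then 40% or more on retest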
The depositor's hits bear a star; . = no result given.

SMILES | RORa activator | Mac1 fbg enh | SF-1 act | MT1-MMP txn act | TNAP act mid DEA | CD11b adhes inh
O=C(/C=C/Nc1cccc(F)c1)c1ccco1 | . | 1 | . | 1.2 | . | -12
CCCC1(C(=O)OC)C=C2C(=C(c3ccccc3)C(=O)C2C)CN1 (centres undefined) | . | . | . | 1.2 | . | .
Cc1ccc(NC(=O)Nc2cccs2)cc1 | 54* | -1 | 21 | 1.5 | 1 | -14
Cn1cc(Cl)c(-c2nc3ccccc3[nH]2)n1 | 56* | 0 | 44 | 1.2 | 0.9 | 3
CCCc1cc(C(=O)NCc2ccccc2)no1 | 30 | -2 | 22 | 1.3 | 1 | -6
c1csc(-c2nc3nc4ccccc4nc3n2Cc2ccc3c(c2)OCO3)c1 | 43 | . | 63* | 1.5 | 0.9 | .
CCCCOCCCNc1ncnc2c1[nH]c1ccccc12 | . | -6 | . | 1.2 | . | 100*
COC(=O)[C@@]1(Cc2ccc(F)cc2)[C@H]2c3cc(C(=O)N4CCCC4)n(CCc4c[nH]c5cc(F)ccc45)c3C[C@H]2CN1C(=O)c1ccccc1 | . | . | . | 1.1 | . | .
CC(=O)N1[C@H](C)C=C[C@]1(Cc1ccccc1)C(=O)NCCN1CCOCC1 | . | . | . | 1.1 | . | .
CN1c2ccccc2C(O)=C(C(=S)Nc2ccc(Cl)cc2)S1(=O)=O | . | -6 | . | . | . | 52*
CC(C)(C)NC(=O)COC(=O)/C=C/c1ccc(F)cc1 | . | 0 | . | . | . | 1
Cc1cc(NC(=O)CN2CCCCC2C)no1 (centres undefined) | . | . | . | 1.1 | . | .
COc1cccc(C(=O)Nc2ccc(N(C)C)cc2)c1OC | 43 | 0 | 50* | . | 1 | -10
CCCc1c(C)[nH]c2ccc(NC(C)=O)cc2c1=O | . | . | . | 1.1 | . | .
CC1=CC(C)(C)N2C(=O)C3(C(C#N)=C(N)Oc4cc(O)ccc43)c3c(C)c(C)cc1c32 (centres undefined) | . | 6 | . | 1 | . | 2
COC(=O)Cn1c(C(=O)N(C)C)cc2c1C[C@H]1CN(C(=O)c3ccccc3)[C@@](Cc3ccc(OC)cc3)(C(=O)OC)[C@@H]21 | . | . | . | 1.2 | . | .
Cc1occc1C(=O)Nc1sc2c(c1C(N)=O)CCCCC2 | 27 | 1 | 58* | 1.4 | 0.9 | 8
CCCCc1ccc(S(=O)(=O)NCCc2ccncc2)cc1 | -7 | -8 | -10 | 1.2 | 0.8 | 65*
CCOc1ccc2nc(N3CCC(C(=O)N4CCN(c5ccccn5)CC4)CC3)sc2c1 | 73* | -2 | 15 | 1.2 | 1 | -3
c1ccc(-n2ncc3c(NCc4ccco4)ncnc32)cc1 | 90* | 0 | 77* | 1.5 | 0.8 | 21
Cc1ccc(O)c(-c2cc(C(F)(F)C(F)F)nc(-c3ccccc3)n2)c1 | 19 | . | 3 | 1 | 0.9 | .
CCCCCC1=C2CNC(C)(C(=O)OC)C=C2C(C)C1=O (centres undefined) | . | . | . | 1.1 | . | .
Cc1cc(NCCCN2CCOCC2)n2ncc(-c3ccccc3)c2n1 | 54* | 4 | 107* | 1.8 | 0.9 | 22
O=C(Nc1ccc(-c2noc(CCc3ccccc3)n2)cc1)c1ccco1 | 72* | 3 | 23 | 1.3 | 0.9 | -2
CN(C)S(=O)(=O)c1ccc(NC(=O)C2CC3C=CC2C3)cc1 (centres undefined) | . | 6 | . | . | . | 6
SMILES | RORa activator | Mac1 fbg enh | SF-1 act | MT1-MMP txn act | TNAP act mid DEA | CD11b adhes inh
CCOC(=O)c1cnc2c(-c3cccc(Br)c3)cnn2c1C | . | 5 | . | . | . | 1
COc1ccccc1NS(=O)(=O)c1ccc(NC(=O)CCNC(=O)c2ccco2)cc1 | -4 | 68* | 3 | 1.3 | 0.9 | -2
O=C(CSC1=NS(=O)(=O)c2ccccc21)Nc1ccccc1 | 4 | -6 | -4 | 0.9 | 1 | 72*
Cc1cc(NCCOCCO)n2ncc(-c3ccc(Cl)cc3)c2n1 | 89* | 4 | 9 | 1.2 | 0.9 | 6
COc1ccc(-c2nnc3c4ccccc4c(C)nn23)cc1 | . | -4 | . | 2* | . | -2
Cc1cc(C)cc(-c2nc(-c3ccncc3)no2)c1 | 42 | 0 | 90* | 1.3 | 0.9 | 1
Cc1csc(NC(=O)CSc2nnc(-c3ccoc3C)o2)n1 | 61* | 0 | 30 | 1.3 | 0.9 | 22
Cc1cc(OC(C)C)nc(NCc2ccccc2)n1 | . | . | . | 1.1 | . | .
COc1ccccc1N1CCN(C(=O)COc2ccc(C)cc2Br)CC1 | -13 | -3 | -2 | 1 | 1 | 5
COC(=O)c1cc(-c2ccccc2)n(CCNC(=O)CCCCCN2C(=O)NC(c3ccc(-c4ccccc4)cc3)C(C(=O)OCc3ccccc3)=C2C)c1C (centres undefined) | . | . | . | 1.2 | . | .
COC(=O)C1=C(C)N(CCc2ccc(OC)c(OC)c2)C(=O)/C1=C\N(C)C | . | -4 | . | 1.2 | . | 2
c1ccc(-c2noc(C34CC5CC(CC(C5)C3)C4)n2)nc1 | 42 | 0 | 86* | 1.4 | 0.9 | -2
COC(=O)c1ccc2c(c1)C(C)(C)C(/C=C/c1ccc(OC)c(OC)c1OC)=[N+]2C | . | -7 | . | 0.4 | . | 107*
CC1CCN(CCC(=O)Nc2ccc3c(c2)CCC3)CC1 | . | . | . | 1.1 | . | .
CC(C)(C)C(=O)Nc1ccc(-c2cn3ccsc3n2)cc1 | -32 | -9 | -33 | 0.2 | 0.9 | 61*
O=C(Nc1nc2c(s1)CCCC2)c1cc2n(n1)C(C(F)(F)F)CC(C1CC1)N2 (centres undefined) | 118* | 3 | 56* | 1.7 | 1 | 1
CC(=O)Nc1ccc2c(c1)OCCO2 | . | . | . | 1.2 | . | .
CCn1c(C)nc2cc(C(=O)OC(C(F)(F)C(F)F)C(F)(F)C(F)F)ccc21 | -12 | 8 | -23 | 2.2* | 0.9 | 24
Cc1ccc(OCC(=O)N2CCCCC2)c(Br)c1 | 54* | 2 | 57* | 1.3 | 0.9 | -12
Cc1occc1C(=O)Nc1ccc2ccccc2c1 | 120* | -1 | 48 | 0.9 | 0.9 | 6
C/C(N)=C(/C#N)C(=O)CSc1ccc2c(c1)OCCO2 | -2 | -4 | 58* | 1.2 | 0.9 | 2
COc1ccc(-c2cn(-c3ccc(OC)cc3)c3[n+]2-c2ccccc2CC3)cc1 | . | -3 | . | . | . | 84*
CCCOc1ccc(Cc2c(Cl)nc(SC)nc2N(C)C)cc1 | . | -7 | . | . | . | 95
O=[N+]([O-])c1cccc(S(=O)(=O)Nc2nc3ccccc3nc2Nc2cccc(S(=O)(=O)N3CCCCC3)c2)c1 | . | 4 | . | . | . | 98*
O=C(CCc1c[nH]c2ccccc12)NC1CC1 | . | -4 | . | . | . | -4
COC(=O)CNC(=O)C1(C)C=CC2(CCCCC2)N1C(=O)OC (centres undefined) | . | . | . | 1 | . | .
